Assay results reported in ChEMBL document CHEMBL3120045, “Monovalent mannose-based DC-SIGN antagonists: targeting the hydrophobic groove of the receptor” (Eur J Med Chem, 2014).

Key:
[1] = target: T1, CD209 antigen (Homo sapiens, UniProt Q9NNX6); test: Displacement of biotinylated HIV1 gp120 from DC-SIGN receptor carbohydrate recognition domain (unknown origin) after 2 hrs by solid-phase competitive displacement assay
T1 sequence (Q9NNX6 whole entry): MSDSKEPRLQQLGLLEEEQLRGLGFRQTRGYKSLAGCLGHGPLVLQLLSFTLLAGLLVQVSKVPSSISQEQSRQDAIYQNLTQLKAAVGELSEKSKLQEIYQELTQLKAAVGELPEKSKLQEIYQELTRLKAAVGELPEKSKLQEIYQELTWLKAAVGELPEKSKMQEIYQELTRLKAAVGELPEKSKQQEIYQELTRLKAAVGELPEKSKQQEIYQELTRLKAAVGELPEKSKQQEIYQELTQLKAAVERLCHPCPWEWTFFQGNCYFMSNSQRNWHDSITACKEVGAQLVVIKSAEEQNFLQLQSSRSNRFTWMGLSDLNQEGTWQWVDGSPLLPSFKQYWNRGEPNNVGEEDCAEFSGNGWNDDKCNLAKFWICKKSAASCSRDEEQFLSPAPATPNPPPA

[2] = target: T1, CD209 antigen; test: Antagonist activity at DC-SIGN receptor (unknown origin) assessed as inhibition of mannosylated BSA binding by SPR assay
[3] = Cytotoxicity against human DC at 50 uM after 24 hrs by propidium iodide staining-based flow cytometry
In short: (§1)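 Immature DCs, seeded after 5 days of culture at 0.5 × 10⁶ cells/ml, were treated with compounds at 50, 100 and 250 for 24 h. Cells were then harvested, stained with propidium iodide for 15 min and analysed by flow cytometry. The percentage of PI-positive cells was taken as the percentage of dead cells.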

[4] = Cytotoxicity against human DC at 250 uM after 24 hrs by propidium iodide staining-based flow cytometry
[5] = Cytotoxicity against human DC at 250 uM after 24 hrs by propidium iodide staining-based flow cytometry; in short: as §1
[6] = Cytotoxicity against human DC at 100 uM after 24 hrs by propidium iodide staining-based flow cytometry; in short: as §1
[7] = target: T1, CD209 antigen; test: Displacement of [125I]-Man30-BSA from DC-SIGN receptor carbohydrate recognition domain (unknown origin) after 2 hrs by gamma-counting analysis

| IC50 [1] | SMILES | Activity [3] | Activity [4] | Activity [5] | other results |
| --- | --- | --- | --- | --- | --- |
| 2760 µM | COC(=O)[C@H]1C[C@H](OCCN=[N+]=[N-])[C@@H](O[C@H]2O[C@H](CO)[C@@H](O)[C@H](O)[C@@H]2O)C[C@@H]1C(=O)OC |  |  |  | IC50 [2]: 1020 µM |
| 420 µM | [N-]=[N+]=NCCO[C@H]1C[C@H](C(=O)NCc2ccc(CO)cc2)[C@@H](C(=O)NCc2ccc(CO)cc2)C[C@@H]1O[C@H]1O[C@H](CO)[C@@H](O)[C@H](O)[C@@H]1O |  |  |  | IC50 [2]: 325 µM |
|  | N#Cc1ccc(C(=O)NCC(CNC(=O)c2ccc(C#N)cc2)O[C@H]2O[C@H](CO)[C@@H](O)[C@H](O)[C@@H]2O)cc1 | Non-toxic |  |  |  |
|  | O=C(NCC(CNC(=O)c1ccc2ccccc2c1)O[C@H]1O[C@H](CO)[C@@H](O)[C@H](O)[C@@H]1O)c1ccc2ccccc2c1 | Non-toxic | Toxic | Toxic |  |
|  | OC[C@H]1O[C@H](OC(COc2cccc3ccccc23)COc2cccc3ccccc23)[C@@H](O)[C@@H](O)[C@@H]1O | Non-toxic | Toxic | Toxic | Activity [6]: Toxic |
|  | COc1ccc2ccc(OCC(COc3ccc4ccc(OC)cc4c3)O[C@H]3O[C@H](CO)[C@@H](O)[C@H](O)[C@@H]3O)cc2c1 | Non-toxic | Toxic | Toxic | Activity [6]: Toxic |
|  | COc1ccc(OCC(CO[C@H]2O[C@H](CO)[C@@H](O)[C@H](O)[C@@H]2O)Oc2ccc(OC)cc2)cc1 (mixture of isomers) | Non-toxic |  |  |  |
|  | OC[C@H]1O[C@H](OCC(COc2ccc3ccccc3c2)Oc2ccc3ccccc3c2)[C@@H](O)[C@@H](O)[C@@H]1O (mixture of isomers) | Non-toxic | Toxic | Toxic |  |
|  | OC[C@H]1OC(O)[C@@H](O)[C@@H](O)[C@@H]1O (stereo partly drawn) [D-MANNOSE] |  |  |  | Ki [7]: 13100 µM |
| 2950 µM | C[C@H](O)[C@@H](O)[C@@H](O)[C@H](O)C=O [L-FUCOSE] |  |  |  | Ki [7]: 6700 µM |
